Experimental data: ChEMBL document CHEMBL1136979, “Discovery of 4-anilino-N-methylthieno[3,2-d]pyrimidines and 4-anilino-N-methylthieno[2,3-d]pyrimidines as potent apoptosis inducers” (Bioorg Med Chem Lett, 2009)

How the values were obtained:
T47D = assay: Induction of apoptosis in human T47D cells assessed as caspase activation after 48 hrs by HTS assay; type: functional, cell-based
Summary of the method: (§1)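 Cell-based caspase activation HTS assay that reads cleavage of a fluorescent caspase-3 substrate in human breast cancer T47D or non-small cell lung cancer H1299 cells. Cells were exposed to compound for 48 h. EC50 is the mean ± SEM of three or more experiments.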

NCI-H1299 = assay: Induction of apoptosis in human H1299 cells assessed as caspase activation after 48 hrs by HTS assay; type: functional, cell-based; settings: NCI-H1299, 48 h; summary of the method: as §1
[1] = Inhibition of tubulin polymerization by high-throughput assay
MX1 [2] = assay: Antitumor activity against human MX1 cells xenografted in Crl:Nu/Nu-nuBR mouse assessed as tumor growth inhibition at 75 mg/kg, iv administered as single dose; type: functional; settings: read-out: TGI
Summary of the method: (§2)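 Nude (Crl:Nu/Nu-nuBR) mice bore established MX-1 xenografts of about 100 mm³. Compound was given iv as single doses of 35, 50 or 75 mg/kg on day 1, or at 7 mg/kg daily on days 1–5, against a vehicle group. Tumor growth inhibition was assessed against vehicle, with significance by Student's t-test.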

Mus musculus = assay: Toxicity in Crl:Nu/Nu-nuBR mouse assessed as maximum body weight decrease at 75 mg/kg, iv administered as single dose; type: organism-based; parameters: dose 75 mg/kg, route intravenous; scale not given: the % may be the effect or the level left; settings: in vivo
MX1 [3] = assay: Antitumor activity against human MX1 cells xenografted in iv dosed Crl:Nu/Nu-nuBR mouse assessed as tumor growth inhibition administered as single dose; type: functional, organism-based; summary of the method: as §2

EC50 (T47D) | EC50 (NCI-H1299) | IC50 [1] | SMILES | inhibition in vivo at 75 mg/kg (MX1 [2]) | Activity (Mus musculus) | Activity (MX1 [3])
190 nM | 340 nM | – | COC(=O)c1ccc(N(C)c2ncnc3ccsc23)cc1 | – | – | –
> 10000 nM | > 10000 nM | – | COc1ccc(N(C)c2ncnc3cc(-c4cccnc4)sc23)cc1 | – | – | –
560 nM | 560 nM | – | COc1ccc(N(C)c2ncnc3c(C)csc23)cc1 | – | – | –
24 nM | 53 nM | < 1000 nM | COc1ccc(N(C)c2ncnc3sc(C)c(C)c23)cc1 | – | – | –
> 10000 nM | > 10000 nM | – | COc1ccc(N(C)c2ncnc3cc(I)sc23)cc1 | – | – | –
> 10000 nM | > 10000 nM | – | COc1ccc(N(C)c2nccc3ccsc23)cc1 | – | – | –
> 10000 nM | > 10000 nM | – | COc1cccc(N(C)c2ncnc3ccsc23)c1 | – | – | –
14 nM | 32 nM | < 1000 nM | COc1ccc(N(C)c2nc(C)nc3ccsc23)cc1 | – | – | –
52 nM | 240 nM | < 1000 nM | COc1ccc(N(C)c2ncnc3ccsc23)cc1 | – | – | –
8 nM | 16 nM | < 1000 nM | COc1ccc(N(C)c2nc(C)nc3sccc23)cc1 | 90% | < 10% | Dose-dependent effect
22 nM | 44 nM | < 1000 nM | COc1ccc(N(C)c2ncnc3sccc23)cc1 | – | – | –
15 nM | 25 nM | < 1000 nM | COc1ccc(N(C)c2ncnc3scc(C)c23)cc1 | – | – | –

Further lines, the molecule ahead of its results:

SMILES | EC50 (T47D) | EC50 (NCI-H1299) | IC50 [1] | inhibition in vivo at 75 mg/kg (MX1 [2]) | Activity (Mus musculus) | Activity (MX1 [3])
COc1ccc(N(C)c2nc(-c3ccccc3)nc3ccsc23)cc1 | 340 nM | 630 nM | – | – | – | –
COc1cc(OC)cc(N(C)c2ncnc3ccsc23)c1 | > 10000 nM | > 10000 nM | – | – | – | –
COc1ccccc1N(C)c1ncnc2ccsc12 | > 10000 nM | > 10000 nM | – | – | – | –
c1ccc(-c2cc3ncnc(Nc4ccc5c(c4)OCO5)c3s2)cc1 | > 10000 nM | > 10000 nM | – | – | – | –
COc1ccc(N(C)c2nc(C)nc3ccccc23)cc1 [VERUBULIN] | 2 nM | 6 nM | – | – | – | –
COc1ccc(Nc2ncnc3scc(C)c23)cc1 | > 10000 nM | > 10000 nM | – | – | – | –
COc1ccc(Nc2ncnc3ccsc23)cc1 | > 10000 nM | > 10000 nM | – | – | – | –
COc1ccc(N(C)c2nc(C)nc3scc(C)c23)cc1 | 4 nM | 15 nM | < 1000 nM | – | – | –
c1ccc(-c2cc3ncnc(NCc4ccc5c(c4)OCO5)c3s2)cc1 | 1000 nM | 700 nM | – | – | – | –
COc1ccc(N(C)c2nc(C)nc3c(C)csc23)cc1 | 240 nM | 310 nM | – | – | – | –
COc1ccc(N(C)c2nc(C)nc3sc(C)c(C)c23)cc1 | 21 nM | 91 nM | < 1000 nM | – | – | –
COc1ccc(OC)c(N(C)c2ncnc3ccsc23)c1 | 2600 nM | 5000 nM | – | – | – | –
c1nc(NCc2ccc3c(c2)OCO3)c2sccc2n1 | > 10000 nM | > 10000 nM | – | – | – | –
COc1cc2c(c(OC)c1OC)-c1ccc(OC)c(=O)cc1[C@@H](NC(C)=O)CC2 [COLCHICINE] | 9 nM | 50 nM | 500 nM | – | – | –
COc1ccc(N(C)c2ncnc3ccsc23)cc1OC | 1700 nM | 2800 nM | – | – | – | –
COc1ccc(Nc2nc(C)nc3scc(C)c23)cc1 | > 10000 nM | > 10000 nM | – | – | – | –
